Legend:
[1] = species on record: Homo sapiens; assay: Selectivity ratio of Ki for CB2 receptor to Ki for human CB1 receptor
[2] = molecular target: T1, Cannabinoid receptor 1 (Homo sapiens, UniProt P21554); conditions: CHO-K1
[3] = molecular target: T1, Cannabinoid receptor 1; assay: biochemical; assay type: cell-based, CHO-K1
[4] = molecular target: Cannabinoid receptor 2 (Homo sapiens, UniProt P34972); assay: Displacement of [3H]CP55940 from CB2 receptor expressed in CHO-K1 cells; assay type: cell-based
Sequence of Cannabinoid receptor 2 (P34972 whole entry): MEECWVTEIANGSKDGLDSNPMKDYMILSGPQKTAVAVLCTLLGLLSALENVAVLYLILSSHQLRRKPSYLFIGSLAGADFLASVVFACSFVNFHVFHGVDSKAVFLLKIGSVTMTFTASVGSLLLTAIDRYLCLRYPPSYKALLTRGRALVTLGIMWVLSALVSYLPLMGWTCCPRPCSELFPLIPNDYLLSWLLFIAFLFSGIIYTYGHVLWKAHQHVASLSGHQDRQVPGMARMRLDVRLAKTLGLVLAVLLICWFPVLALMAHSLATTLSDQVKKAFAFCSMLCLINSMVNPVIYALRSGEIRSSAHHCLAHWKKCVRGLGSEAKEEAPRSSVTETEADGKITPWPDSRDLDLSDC

[5] = system: MDCK; assay: Permeability from apical to basal side of MDCK cells expressing human mdr1 gene; assay type: ADME, cell-based, Canis lupus familiaris; conditions: dog
Outline: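 MDCK-mdr1 cells grown 4 days to confluence on Transwell-type filters in DMEM/F12 with 10% FBS and antibiotics. Compound added apically at 3.16 μM in HBSS with 25 mM D-glucose, HEPES-buffered to pH 7.4; 1 hr at 37°C. Apical and basal samples collected and analysed by LC-MS/MS (MRM).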

[6] = Metabolic stability in human hepatic S9 fraction assessed as compound remaining at 10 uM after 120 mins; assay type: ADME, Liver; conditions: s9, 2 h
Outline: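 Human hepatic S9 (1 mg/ml) with 10 μM final compound in 50 mM potassium phosphate pH 7.4, 3 mM MgCl2, NADPH regenerating system (NADP 1 mM, glucose-6-phosphate 5 mM, G6PDH 1 unit/ml). Triplicates sampled at 0, 15, 30, 60, 120 min; stopped with 3 volumes acetonitrile; LC-MS/MS (MRM) against matrix standard curves; % parent remaining at 120 min.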

[7] = system: Plasma; assay: Metabolic stability in human plasma assessed as compound remaining at 10 uM preincubated for 5 mins measured after 60 mins; assay type: ADME, cell-free; conditions: 1 h
Outline: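 Human plasma, 1 ml per sample at 37°C, 5 min pre-incubation, then compound at 10 μM final, sampled at 0, 30 and 60 min. Reactions stopped with acetonitrile; LC-MS/MS (MRM) quantitation with standards in blank matrix; % parent remaining at 60 min.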
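Throughout, for Ke: antagonism measured as blockade of CP55940-evoked intracellular Ca2+ rise, read fluorometrically, in cells additionally carrying Galphaq16.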

T1 sequence (P21554 whole entry): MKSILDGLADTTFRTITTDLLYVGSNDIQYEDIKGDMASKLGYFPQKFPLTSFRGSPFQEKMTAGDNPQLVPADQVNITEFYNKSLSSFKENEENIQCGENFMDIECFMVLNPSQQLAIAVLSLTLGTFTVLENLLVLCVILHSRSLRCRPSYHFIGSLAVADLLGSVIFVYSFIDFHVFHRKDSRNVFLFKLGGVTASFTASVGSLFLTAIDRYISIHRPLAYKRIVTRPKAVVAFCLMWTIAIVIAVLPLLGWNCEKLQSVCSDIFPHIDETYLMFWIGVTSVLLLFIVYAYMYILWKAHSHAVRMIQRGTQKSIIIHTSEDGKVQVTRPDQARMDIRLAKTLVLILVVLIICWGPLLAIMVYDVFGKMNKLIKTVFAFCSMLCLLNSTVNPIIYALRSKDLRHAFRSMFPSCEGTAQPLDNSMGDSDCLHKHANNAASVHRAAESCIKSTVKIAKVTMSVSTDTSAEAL

Row | SMILES | Ratio Ki [1] | Ke [2] | Ki [3] | Ki [4] | permeability [5] | Stability [6] | Stability [7]
1 | CCCNC(=O)NC1(c2ccccc2)CCN(C(=O)c2nn(-c3ccc(Cl)cc3Cl)c(-c3ccc(Cl)cc3)c2C)CC1 | 39 | 0.4 nM |  |  |  |  | 
2 | CC(=O)NC1(c2ccccc2)CCN(C(=O)c2nn(-c3ccc(Cl)cc3Cl)c(-c3ccc(Cl)cc3)c2C)CC1 | 3.4 | 201 nM |  |  |  |  | 
3 | CCCNC(=O)N1CCC[C@H](NC(=O)c2nn(-c3ccc(Cl)cc3Cl)c(-c3ccc(Cl)cc3)c2C)C1 | 29 | 70 nM | 271 nM | 7800 nM |  |  | 
4 | Cc1c(C(=O)N[C@H]2CCCN(C(=O)NC(C)C)C2)nn(-c2ccc(Cl)cc2Cl)c1-c1ccc(Cl)cc1 |  | 265 nM |  |  |  |  | 
5 | CCOC(=O)N1CCC(NC(=O)c2nn(-c3ccc(Cl)cc3Cl)c(-c3ccc(Cl)cc3)c2C)CC1 | 326 | 3 nM | 9.2 nM | 3000 nM | < 1% |  | 
6 | CC(=O)N1CCC(NC(=O)c2nn(-c3ccc(Cl)cc3Cl)c(-c3ccc(Cl)cc3)c2C)CC1 | 34.2 | 195 nM | 65.3 nM | 2240 nM |  |  | 
7 | CCCCNC(=O)NCC1CCC(CNC(=O)c2nn(-c3ccc(Cl)cc3Cl)c(-c3ccc(Cl)cc3)c2C)CC1 (configuration not stated) |  | 274 nM |  |  |  |  | 
8 | Cc1c(C(=O)N[C@@H]2CCCN(C(=O)NC(C)(C)C)C2)nn(-c2ccc(Cl)cc2Cl)c1-c1ccc(Cl)cc1 |  | 268 nM |  |  |  |  | 
9 | Cc1c(C(=O)N2CCC(NC(=O)Nc3ccc(N(C)C)cc3)(c3ccccc3)CC2)nn(-c2ccc(Cl)cc2Cl)c1-c1ccc(Cl)cc1 | 11 | 264 nM | 1490 nM | 16300 nM |  |  | 
10 | CCNC(=O)NCC1CCC(CNC(=O)c2nn(-c3ccc(Cl)cc3Cl)c(-c3ccc(Cl)cc3)c2C)CC1 (configuration not stated) |  | 135 nM |  |  |  |  | 
11 | CCNC(=O)NC1(c2ccccc2)CCN(C(=O)c2nn(-c3ccc(Cl)cc3Cl)c(-c3ccc(Cl)cc3)c2C)CC1 | 12 | 10.8 nM |  |  |  |  | 
12 | Cc1c(C(=O)N[C@@H]2CCCNC2)nn(-c2ccc(Cl)cc2Cl)c1-c1ccc(Cl)cc1 |  | 1170 nM |  |  |  |  | 
13 | Cc1c(C(=O)NC2CCNCC2)nn(-c2ccc(Cl)cc2Cl)c1-c1ccc(Cl)cc1 |  | 5120 nM |  |  |  |  | 
14 | CCOC(=O)N1CCC[C@@H](NC(=O)c2nn(-c3ccc(Cl)cc3Cl)c(-c3ccc(Cl)cc3)c2C)C1 | 143 | 10.4 nM | 17.5 nM | 2510 nM | < 1% |  | 
15 | CCCCCCNC(=O)NC1(c2ccccc2)CCN(C(=O)c2nn(-c3ccc(Cl)cc3Cl)c(-c3ccc(Cl)cc3)c2C)CC1 | 62 | 0.5 nM |  |  | < 1% |  | 
16 | Cc1c(C(=O)N2CCC(NS(C)(=O)=O)(c3ccccc3)CC2)nn(-c2ccc(Cl)cc2Cl)c1-c1ccc(Cl)cc1 | 5.6 | 3.5 nM |  |  | 3% |  | 
17 | Cc1c(C(=O)N2CCC(NC(=O)NC(C)C)(c3ccccc3)CC2)nn(-c2ccc(Cl)cc2Cl)c1-c1ccc(Cl)cc1 | 364 | 0.7 nM |  |  |  |  | 
18 | Cc1c(C(=O)NC2CCN(C(N)=O)CC2)nn(-c2ccc(Cl)cc2Cl)c1-c1ccc(Cl)cc1 |  | 4100 nM |  |  |  |  | 
19 | CCCCNC(=O)NC1(c2ccccc2)CCN(C(=O)c2nn(-c3ccc(Cl)cc3Cl)c(-c3ccc(Cl)cc3)c2C)CC1 | 178 | 0.4 nM |  |  | < 1% |  | 
20 | CCNC(=O)N1CCC(NC(=O)c2nn(-c3ccc(Cl)cc3Cl)c(-c3ccc(Cl)cc3)c2C)CC1 | 35 | 20.5 nM | 165 nM | 5690 nM |  |  | 
21 | Cc1c(C(=O)N2CCC(NC(=O)NC3CCCCC3)(c3ccccc3)CC2)nn(-c2ccc(Cl)cc2Cl)c1-c1ccc(Cl)cc1 | 25 | 12 nM |  | 20000 nM |  |  | 
22 | Cc1c(C(=O)N2CCC(N)(c3ccccc3)CC2)nn(-c2ccc(Cl)cc2Cl)c1-c1ccc(Cl)cc1 | 10.8 | 485 nM |  |  |  |  | 
23 | Cc1c(C(=O)NCC2CCC(CNS(N)(=O)=O)CC2)nn(-c2ccc(Cl)cc2Cl)c1-c1ccc(Cl)cc1 (configuration not stated) |  |  |  |  |  | 62% | > 90%
24 | CCCCNC(=O)N1CCC[C@H](NC(=O)c2nn(-c3ccc(Cl)cc3Cl)c(-c3ccc(Cl)cc3)c2C)C1 |  | 230 nM |  |  |  |  | 
25 | Cc1c(C(=O)N2CCC(NC(=O)Nc3ccc(F)cc3)(c3ccccc3)CC2)nn(-c2ccc(Cl)cc2Cl)c1-c1ccc(Cl)cc1 | 33 | 89 nM | 614 nM | 20000 nM |  |  | 
26 | Cc1c(C(=O)NCC2CCC(CNS(C)(=O)=O)CC2)nn(-c2ccc(Cl)cc2Cl)c1-c1ccc(Cl)cc1 (configuration not stated) |  |  |  |  |  | 37% | > 90%
27 | CCNC(=O)N1CCC[C@@H](NC(=O)c2nn(-c3ccc(Cl)cc3Cl)c(-c3ccc(Cl)cc3)c2C)C1 |  | 171 nM |  |  |  |  | 

Row | SMILES | Ratio Ki [1] | Ke [2] | Ki [3] | Ki [4] | permeability [5] | Stability [6] | Stability [7]
28 | CCNC1(C(N)=O)CCN(c2ncnc3c2nc(-c2ccccc2Cl)n3-c2ccc(Cl)cc2)CC1 [OTENABANT] |  |  |  |  | 90% |  | 
29 | CCCCNC(=O)N1CCC(NC(=O)c2nn(-c3ccc(Cl)cc3Cl)c(-c3ccc(Cl)cc3)c2C)CC1 | 47 | 78.1 nM | 187 nM | 8720 nM |  |  | 
30 | Cc1c(C(=O)NC2CCN(S(N)(=O)=O)CC2)nn(-c2ccc(Cl)cc2Cl)c1-c1ccc(Cl)cc1 |  | 592 nM |  |  |  |  | 
31 | CCCNC(=O)N1CCC(NC(=O)c2nn(-c3ccc(Cl)cc3Cl)c(-c3ccc(Cl)cc3)c2C)CC1 | 46 | 66.5 nM | 184 nM | 8460 nM |  |  | 
32 | Cc1c(C(=O)N[C@H]2CCCN(C(=O)OC(C)(C)C)C2)nn(-c2ccc(Cl)cc2Cl)c1-c1ccc(Cl)cc1 |  | 842 nM |  |  |  |  | 
33 | Cc1c(C(=O)NCC2CCC(CNC(=O)NC(C)C)CC2)nn(-c2ccc(Cl)cc2Cl)c1-c1ccc(Cl)cc1 (configuration not stated) |  | 351 nM |  |  |  |  | 
34 | Cc1c(C(=O)NCC2CCC(CNC(=O)NC(C)(C)C)CC2)nn(-c2ccc(Cl)cc2Cl)c1-c1ccc(Cl)cc1 (configuration not stated) |  | 150 nM |  |  |  |  | 
35 | Cc1c(C(=O)N[C@H]2CCCN(C(=O)NC(C)(C)C)C2)nn(-c2ccc(Cl)cc2Cl)c1-c1ccc(Cl)cc1 |  | 206 nM |  |  |  |  | 
36 | CCNC1(C(N)=O)CCN(C(=O)c2nn(-c3ccc(Cl)cc3Cl)c(-c3ccc(Cl)cc3)c2C)CC1 | 28.3 | 91 nM |  |  |  |  | 
37 | Cc1c(C(=O)NN2CCCCC2)nn(-c2ccc(Cl)cc2Cl)c1-c1ccc(Cl)cc1 [RIMONABANT] |  |  |  |  |  | 47% | > 90%
38 | CC(=O)N1CCC[C@H](NC(=O)c2nn(-c3ccc(Cl)cc3Cl)c(-c3ccc(Cl)cc3)c2C)C1 | 111 | 86 nM | 39.1 nM | 4350 nM | 14% |  | 
39 | CCCNC(=O)NCC1CCC(CNC(=O)c2nn(-c3ccc(Cl)cc3Cl)c(-c3ccc(Cl)cc3)c2C)CC1 (configuration not stated) |  | 486 nM |  |  |  |  | 
40 | Cc1c(C(=O)N[C@H]2CCCN(S(C)(=O)=O)C2)nn(-c2ccc(Cl)cc2Cl)c1-c1ccc(Cl)cc1 | 140 | 62 nM | 77.9 nM | 10900 nM | < 1% |  | 
41 | CCOC(=O)N1CCC[C@H](NC(=O)c2nn(-c3ccc(Cl)cc3Cl)c(-c3ccc(Cl)cc3)c2C)C1 | 83 | 75 nM | 65.5 nM | 5420 nM | < 1% |  | 
42 | Cc1c(C(=O)NC2CCN(C(=O)NC(C)C)CC2)nn(-c2ccc(Cl)cc2Cl)c1-c1ccc(Cl)cc1 | 114 | 16.7 nM | 86 nM | 9790 nM | 14% |  | 
43 | Cc1c(C(=O)N2CCC(C(=O)O)(c3ccccc3)CC2)nn(-c2ccc(Cl)cc2Cl)c1-c1ccc(Cl)cc1 |  | 1170 nM |  |  |  |  | 
44 | Cc1c(C(=O)NC2CCN(S(C)(=O)=O)CC2)nn(-c2ccc(Cl)cc2Cl)c1-c1ccc(Cl)cc1 |  | 269 nM |  |  |  |  | 
45 | Cc1c(C(=O)N2CCC(NC(=O)Nc3ccc(C#N)cc3)(c3ccccc3)CC2)nn(-c2ccc(Cl)cc2Cl)c1-c1ccc(Cl)cc1 |  | > 10000 nM |  |  |  |  | 
46 | Cc1c(C(=O)N[C@@H]2CCCN(C(=O)OC(C)(C)C)C2)nn(-c2ccc(Cl)cc2Cl)c1-c1ccc(Cl)cc1 | 302 | 52 nM | 22.3 nM | 6720 nM | < 1% |  | 
47 | CCCCNC(=O)N1CCC[C@@H](NC(=O)c2nn(-c3ccc(Cl)cc3Cl)c(-c3ccc(Cl)cc3)c2C)C1 | 24 | 118 nM | 125 nM | 3030 nM |  |  | 
48 | Cc1c(C(=O)N[C@@H]2CCCN(S(C)(=O)=O)C2)nn(-c2ccc(Cl)cc2Cl)c1-c1ccc(Cl)cc1 | 106 | 7 nM | 11.8 nM | 1250 nM | < 1% |  | 
49 | Cc1c(C(=O)N[C@@H]2CCCN(C(=O)NC(C)C)C2)nn(-c2ccc(Cl)cc2Cl)c1-c1ccc(Cl)cc1 | 43 | 31.3 nM | 97 nM | 4130 nM |  |  | 
50 | Cc1c(C(=O)N[C@H]2CCCNC2)nn(-c2ccc(Cl)cc2Cl)c1-c1ccc(Cl)cc1 |  | 1880 nM |  |  |  |  | 
51 | CCNC(=O)N1CCC[C@H](NC(=O)c2nn(-c3ccc(Cl)cc3Cl)c(-c3ccc(Cl)cc3)c2C)C1 |  | 280 nM |  |  |  |  | 
52 | CCCNC(=O)N1CCC[C@@H](NC(=O)c2nn(-c3ccc(Cl)cc3Cl)c(-c3ccc(Cl)cc3)c2C)C1 | 23 | 27 nM | 134 nM | 3090 nM |  |  | 
53 | CC(=O)N1CCC[C@@H](NC(=O)c2nn(-c3ccc(Cl)cc3Cl)c(-c3ccc(Cl)cc3)c2C)C1 |  | 530 nM |  |  |  |  | 
